KCNK3 block – human KCNK3 channel inhibitors, primary screen, CHO cells, FluxOR thallium flux, B-score. Potassium channel subfamily K member 3 (Homo sapiens), O14649. FluxOR fluorescence; stronger effect = lower value. B-score at 10 µM. 0.84% of 340,000 active. AID 602410, 2012;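 active means B-score under library mean minus 4 SD, starting fluorescence ratio at most library mean plus 5 SD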;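 further: more negative B-score means stronger inhibition of thallium flux through KCNK3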
hERG rescue – hERG rescue from dofetilide block, primary screen, cell-based, CHO-hERG, FluxOR thallium flux, dofetilide IC70; Voltage-gated inwardly rectifying potassium channel KCNH2 (Homo sapiens), Q12809; dofetilide IC70 present; activation (rescue from dofetilide block), less the hit threshold, % at 10 µM; 0.51% of 310,000 active; AID 1511, 2009;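 active means activation above the mean of controls blocked by dofetilide plus 5 SD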;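 further: thallium influx through hERG after potassium depolarization seen as dye fluorescence rise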
Target sequence (Q12809 whole entry, looked up): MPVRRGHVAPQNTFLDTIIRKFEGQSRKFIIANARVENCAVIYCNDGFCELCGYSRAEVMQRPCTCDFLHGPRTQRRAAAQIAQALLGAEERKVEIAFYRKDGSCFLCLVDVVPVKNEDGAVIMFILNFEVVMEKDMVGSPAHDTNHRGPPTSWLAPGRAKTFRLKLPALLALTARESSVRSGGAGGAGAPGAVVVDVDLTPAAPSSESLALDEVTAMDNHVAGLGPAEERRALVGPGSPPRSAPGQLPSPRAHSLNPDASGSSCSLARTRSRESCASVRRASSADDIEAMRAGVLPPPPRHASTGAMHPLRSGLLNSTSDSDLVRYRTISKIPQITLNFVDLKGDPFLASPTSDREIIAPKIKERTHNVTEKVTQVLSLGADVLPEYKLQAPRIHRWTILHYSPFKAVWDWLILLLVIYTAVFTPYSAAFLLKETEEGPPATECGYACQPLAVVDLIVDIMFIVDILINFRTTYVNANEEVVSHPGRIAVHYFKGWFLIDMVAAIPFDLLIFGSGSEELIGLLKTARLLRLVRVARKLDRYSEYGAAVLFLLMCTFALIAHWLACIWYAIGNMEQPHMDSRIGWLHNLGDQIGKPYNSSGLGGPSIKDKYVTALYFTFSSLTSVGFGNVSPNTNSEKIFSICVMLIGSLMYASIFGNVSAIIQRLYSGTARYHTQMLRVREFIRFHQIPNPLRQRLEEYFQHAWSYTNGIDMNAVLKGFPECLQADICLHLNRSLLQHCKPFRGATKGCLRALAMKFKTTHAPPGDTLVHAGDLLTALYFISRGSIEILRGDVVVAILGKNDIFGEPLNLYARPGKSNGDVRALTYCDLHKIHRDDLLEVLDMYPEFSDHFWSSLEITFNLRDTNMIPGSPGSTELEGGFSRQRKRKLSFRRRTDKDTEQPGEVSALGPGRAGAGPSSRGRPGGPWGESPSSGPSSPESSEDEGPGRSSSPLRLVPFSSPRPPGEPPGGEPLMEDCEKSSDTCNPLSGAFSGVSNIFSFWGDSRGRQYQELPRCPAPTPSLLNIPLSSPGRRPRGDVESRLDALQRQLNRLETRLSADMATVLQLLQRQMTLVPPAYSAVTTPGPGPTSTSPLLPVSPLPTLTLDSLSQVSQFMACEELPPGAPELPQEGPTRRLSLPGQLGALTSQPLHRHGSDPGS
KCNQ1 pot – potentiators or activators of KCNQ1 channel, primary screen, cell-based, thallium flux, high-throughput | CHO-K1 KCNQ1, thallium flux FluxOR fluorescence; stronger effect = higher value | B-score at 10 µM | 0.35% of 310,000 active | Potassium voltage-gated channel subfamily KQT member 1 (Homo sapiens), P51787 | AID 2648, 2010;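 active means fluorescence ratio B-score, a plate-corrected score, at least three library SD, with initial intensity B-score within 5 SD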
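assay system = KCNQ1-transfected CHO-K1 cells | medium = assay buffer with matched DMSO | probe or stimulus = depolarizing K+/Tl+ stimulus, K2SO4 and Tl2SO4 each 12.5 mM in 5x stock | dosing = single dose | incubation = dye 90 min, compound 20 min, room temperature | detection = kinetic FluxOR fluorescence, 10 s baseline plus 110 s post-stimulus | evaluation = ratio B score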
KCNQ1 inh – inhibitors of human KCNQ1 channel, primary screen, cell-based, thallium flux, high-throughput; CHO-K1 KCNQ1, FluxOR thallium flux fluorescence; stronger effect = higher value; B-score at 10 µM; 1.3% of 310,000 active; Potassium voltage-gated channel subfamily KQT member 1 (Homo sapiens), P51787;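 active means compounds whose thallium flux B-score, printed positive for inhibition, exceeds three library SD while starting fluorescence stays within three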;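 further: channel opened by potassium depolarization with thallium stimulus after 20 min compound exposure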
Kir21 inh – inhibitors of mouse Kir2.1 inward-rectifier potassium channel | HEK293-Kir2.1, FluxOR thallium flux fluorescence; stronger effect = lower value | B-score at 10 µM | 0.85% of 310,000 active | AID 1672, 2009;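 active means fluorescence ratio B-score at or below minus 3 SD of library scores, with starting-brightness B-score within 2 SD, cut at about -4.2 in these data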;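 further: channel flux triggered by added potassium and thallium sulfate stimulus; B-score of peak minus minimum fluorescence over baseline after thallium stimulus; more negative B-score means stronger Kir2.1 block with less thallium influx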
KCNK9 block – KCNK9 potassium channel inhibitors, primary screen, HEK293 cells, thallium flux | Potassium channel subfamily K member 9 (Homo sapiens), Q9NPC2 | FluxOR thallium flux fluorescence; stronger effect = lower value | B-score at 10 µM | 1.2% of 310,000 active;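 active means ratio B-score over 3 SD below the library mean, with starting fluorescence within 5 SD of its mean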;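 further: negative B-score means less thallium flux so channel inhibition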
A number is an active result; n = inactive; x = no result shown. The list is not random: actives were taken first. Their share in the collection is about 3.8%.

SMILES	KCNK3 block	hERG rescue	KCNQ1 pot	KCNQ1 inh	Kir21 inh	KCNK9 block
Cc1ccc(-c2nc3ccccc3c(=O)o2)cc1	n	n	n	n	n	n
CCOC(=O)CC1=C(C(=O)OCC)C(c2cccnc2)C(C#N)=C(N)O1 (stereo not drawn)	n	n	n	n	n	n
O=[N+]([O-])c1ccccc1/C=N/N1CCN(c2ccc(Cl)cc2)CC1	n	n	n	n	n	-7.7
O=C(COc1ccccc1)NC(=S)N1CCc2ccccc21	n	4.9	10	n	n	n
C=CCn1c(C(CCCC)CC(O)COCC(C)C)n[nH]c1=S (stereo not drawn)	n	n	n	n	n	n
Cc1cc(S(=O)(=O)NC2CC(C)(C)NC(C)(C)C2)c(Cl)cc1Cl	n	n	n	n	n	n
CCCCOc1ccc(Br)cc1/C(C)=N/NC1=NCCN1	n	n	n	n	-8.1	n
Cc1ccc(NC(=O)c2cc(C)nc3ccccc23)c(C)c1	n	n	n	n	n	n
COCCNC(=O)/C(C#N)=C/c1cccs1	n	n	n	n	n	n
N#Cc1ccc(C2=NC(C(F)(F)F)(C(F)(F)F)c3c(n(Cc4ccco4)c(=O)[nH]c3=O)N2)cc1	n	n	n	7	n	n
Cc1cccc(/N=C/c2sc3ccccc3c2O)n1	n	6.7	8	n	n	n
Cc1ccc(NC(=O)CSc2ncc3ccccn23)cc1C	n	5.9	n	n	n	n
CCOC(=O)c1sc(NC(=O)CSc2nc(-c3ccco3)cc(C(F)(F)F)n2)c(C#N)c1C	n	n	n	n	n	n
Cc1cc2n(n1)C(c1ccccc1)CC(c1ccc(Br)cc1)=N2 (stereo not drawn)	n	x	x	x	x	x
CCCCc1c(C)[nH]c(C(=O)OCC)c1C	n	5.3	n	n	n	n
CCCCCCNC(=O)C(C#N)c1nc2ccccc2nc1N1CCOCC1 (stereo not drawn)	n	n	n	7	n	-6.8
Cn1cc([N+](=O)[O-])c(C(=O)N/N=C\c2c[nH]c3ccccc23)n1	n	n	n	n	n	n
COc1ccccc1OCc1ccc(C(=O)n2nc(C)c(Cl)c2C)o1	n	n	n	n	n	-7.85
C#CCNC(=O)C1=C[C@@H](c2ccc(Br)cc2)C[C@@H](OCc2ccc(CO)cc2)O1	n	n	n	n	n	n
Cn1c(=O)c2c(ncn2CC(=O)OCc2ccccc2)n(C)c1=O	n	5.3	n	n	n	n
CCOC(=O)c1c(C)[nH]c(C)c1C(=O)COC(=O)c1cc2ccccc2cc1OC	n	n	n	n	n	-7.73
CCn1c(SCc2ccc(C#N)cc2)nnc1-c1cccc(Cl)c1	n	n	n	n	-4.6	n
CCn1cnc2sc(-c3ccccc3)cc2c1=O	n	n	n	n	n	n
COc1cccc(C2=NN(C(=O)c3ccco3)C(O)(C(F)(F)F)C2)c1 (stereo not drawn)	n	n	n	n	n	n
O=C(COC(=O)c1ccc2ccccc2n1)NC1CCCCC1	n	x	x	x	x	x
SMILES	KCNK3 block	hERG rescue	KCNQ1 pot	KCNQ1 inh	Kir21 inh	KCNK9 block
O=C(CN1C(=O)c2ccccc2C1=O)Nc1cccc(Cl)c1	n	n	n	n	n	n
CCN(Cc1ccccc1)S(=O)(=O)c1ccc(C(=O)N(CCCN(C)C)c2nc3cc4c(cc3s2)OCO4)cc1	n	n	n	6	n	n
O=C(CSc1nccc(-c2cccs2)n1)Nc1cccc(Cl)c1	n	n	n	n	n	n
Cc1c(C)c2ccc(OCC(=O)NCCCn3ccnc3)c(C)c2oc1=O	n	n	n	n	n	n
Cc1cc(/C=C\c2ccc3cc(N(C)C)ccc3[n+]2C)c(C)n1-c1ccccc1	-11	x	x	x	x	x
O=C(CSCC(=O)N1CCN(c2ccccc2)CC1)Nc1nc(-c2ccc(Cl)s2)cs1	n	n	n	n	n	n
CCOc1ccc(/C=N/NC(=O)c2ccc(Cn3cc([N+](=O)[O-])cn3)o2)cc1	n	n	n	n	n	n
CCc1cc2ccccc2nc1SCC(=O)N1CCN(C(=O)c2ccco2)CC1	n	n	n	n	-4.36	n
C=CCN1C(=O)/C(=C/C=C2/N(CC)c3ccc(S(=O)(=O)N(C)C)cc3N2CC)SC1=S	n	n	n	9	n	n
COc1ccccc1C1CN(c2ccc(F)cc2F)N=C1c1cccs1 (stereo not drawn)	n	n	n	n	n	-7.36
COc1ccc2c(c1)[nH]c1c(N3CCN(Cc4ccc5c(c4)OCO5)CC3)ncnc12	n	n	n	9	n	n
COc1ccc(CCN(C)Cc2cccc3ccccc23)cc1OC	n	n	n	n	n	n
CC(C)C(=O)N1CCN(c2ccccc2NC(=S)NC(=O)c2ccco2)CC1	n	n	n	n	n	n
CCC(C(=O)OCC(=O)Nc1c(Cl)cccc1Cl)c1ccccc1 (stereo not drawn)	n	n	n	n	-6.89	n
COc1cc2c(cc1OC)CN(C(=O)CCOc1ccccc1C)CC2	n	n	n	n	n	n
CCC(=O)Nc1cccc(-c2cn3ccccc3n2)c1	n	n	n	n	n	n
O=C1CC(C(=O)Nc2cccc3ccccc23)C2(CCCC2)O1 (stereo not drawn)	n	7.8	n	n	n	n
Cc1cc(Cl)ccc1Oc1ncc(CN2CCN(c3ccccc3)CC2)s1	n	n	n	n	n	n
COC(=O)c1cc(NC(=O)CN(c2ccc3c(c2)OCO3)S(C)(=O)=O)ccc1Cl	n	n	n	n	n	-7.4
O=C(COC(=O)C12CC3CC(CC(C3)C1)C2)NCCCc1ccccc1	n	n	23	n	n	n
